From publication PMC10938568 (Science Advances, 2021) come the findings set out here.

Assay [1] concerns HEK293T cells. The assay is described as follows: LC3 lipidation / GFP-LC3B puncta, WT or ATG13_KO cells. In kind it is cell-based, human. The note with it: for LC3 lipidation / puncta (in words): HEK293T WT or ATG13_KO, MK6-83 25 μM, C8 2 μM, AZD8055 1 μM. In outline: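 HEK293T cells in DMEM with 10% FBS and 1% penicillin/streptomycin at 37°C, 5% CO2, treated over a time course. Lysates denatured in Laemmli buffer at 100°C for 5 min. Immunoblot: primary antibodies in 5% BSA/TBS-0.2% Tween 20 overnight at 4°C; HRP secondaries at 1:20,000 for 1 h at room temperature. GFP-LC3B followed by time-lapse imaging.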

Assay [2] deals with TFEB. Nature of the assay: TFEB activation / nuclear localization. In kind it is cell-based. In short, it runs like this:
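FNIP1/2_DKO HeLa expressing WT or LIR FNIP1 were stimulated with two TRPML1-activating agents (2 μM and 1 μM). TFEB was immunostained with primary antibody overnight at 4°C, then Alexa secondary (1:1000) with DAPI for 1 h at RT. TFEB nuclear localization was scored by high-content imaging, ≥1500 cells per condition. Values are means ± SD; unpaired t test.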

For assay [3], the system named is FLCN-FNIP1 complex. Nature of the assay: Co-immunoprecipitation of GABARAP with FLCN-FNIP1. The assay is classed as binding, human. The note with it: HEK293T cells, transfected 20 hours.
The subject of assay [4] is primary bone marrow–derived macrophages (BMDMs). The assay is described as follows: LC3 puncta in primary BMDMs, ATG16L1 WT or K490A. The assay is classed as cell-based, mouse. The note with it: 1 hour.
Assay [5] relates to FNIP1/2_DKO HeLa cells. The assay is described as follows: GPNMB protein level. The assay is classed as cell-based. The note with it: prolonged treatment; WT or LIR FNIP1 in FNIP1/2_DKO HeLa. In short, it runs like this: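 GPNMB, a TFEB/TFE3 target, was read by Western blot in FNIP1/2_DKO HeLa re-expressing WT or LIR-variant FNIP1 after prolonged stimulation to activate TRPML1. Cells were grown at 37°C in 5% CO2. Lysates were denatured in Laemmli buffer (100°C, 5 min). Primary antibody (1:1000 unless noted) was in 5% BSA/TBS-0.2% Tween 20, overnight at 4°C. HRP secondary was 1:20,000, 1 h at RT.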

Assay [6] has as its system FLCN-FNIP1 complex in HeLa cells. The assay is described as follows: FLCN-FNIP recruitment to membrane fractions, Western blot. In kind it is cell-based. The note with it: monensin 1uM, C8 2uM, 30 min; WT or TRPML1_KO HeLa. In short, it runs like this:
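HeLa cells (WT or TRPML1_KO) grown in DMEM with 10% FBS and 1% penicillin/streptomycin at 37°C, 5% CO2. 1.5 × 10^6 cells plated the day before treatment. Membrane fractions prepared with a commercial kit and denatured in Laemmli buffer at 100°C for 5 min. Immunoblot: primary antibodies in 5% BSA/TBS-0.2% Tween 20 at 4°C overnight; HRP secondaries at 1:20,000 for 1 h at room temperature.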

`Cc1ccc(S(=O)(=O)Nc2ccccc2N2CCCCC2)s1` [MK6-83]: the “LC3 lipidation / puncta (in words)” value in assay [1] was “rapid conversion of LC3 from its cytoplasmic “I” form to the lipidated, punctate “II” form in both wild-type (WT) and autophagy-deficient cells (ATG13_KO)”.
`CO/C1=C\C(C)=C\[C@@H](C)[C@@H](O)[C@@H](C)C/C(C)=C/C=C/[C@H](OC)[C@@H]([C@@H](C)[C@@H](O)[C@H](C)[C@@]2(O)C[C@@H](O)[C@H](C)[C@@H](C(C)C)O2)OC1=O` [BafA1, bafilomycin A1]: the “TFEB activation, effect of BafA1 cotreatment (in words)” value in assay [2] (BafA1 100 nM, acute, HeLa) is on record as “sufficient to block TFEB activation by TRPML1 agonists; however, it did not affect TFEB activation upon mTOR inhibition”.
In the case of “GABARAP: full-length human GABARAP (1 to 117), ATG8 family protein”, in assay [3], the “interaction with FLCN-FNIP1 complex (in words)” value is reported as “interacts with GABARAP through LIR-dependent binding”.
As for `CC1=CC(C)(C)N(C(=O)CN2C(=O)c3ccccc3C2=O)c2ccccc21` [ML-SA1], the “LC3 lipidation / puncta (in words)” value in assay [1] was “rapid conversion of LC3 from its cytoplasmic “I” form to the lipidated, punctate “II” form in both wild-type (WT) and autophagy-deficient cells (ATG13_KO)”. For the same compound, in assay [4], the “LC3 puncta in BMDMs (in words)” value was “unable to induce LC3 puncta in ATG16L1^K490A-expressing cells”.
Consider `COc1ccc(-c2ccc3c(N4CCOC[C@@H]4C)nc(N4CCOC[C@@H]4C)nc3n2)cc1CO` [AZD8055], for which, in assay [1] (BafA1 100 nM, PIK-III 5 μM), the “LC3 lipidation, sensitivity to BafA1 or PIK-III (in words)” value is “sensitive to the VPS34 inhibitor PIK-III and potentiated with the vacuolater ATPase (V-ATPase) inhibitor bafilomycin A1 (BafA1)”. The “LC3 lipidation / puncta (in words)” value in assay [1] was “able to regulate LC3 lipidation in WT but not ATG13_KO cells”. The “TFEB activation versus ATG16L1 allele status (in words)” value in assay [2] (ATG16L1_KO HeLa reexpressing ATG16L1 variants) was “activated TFEB irrespective of ATG16L1 allele status”. In addition, the “TFEB activation / nuclear accumulation (in words)” value in assay [2] (HeLa) is listed as “robust TFEB activation”. Also, the “GPNMB protein levels (in words)” value in assay [5] is given as “largely suppressed”.
Regarding `CC[C@@]1([C@@H]2O[C@@H]([C@H]3O[C@@](O)(CO)[C@H](C)C[C@@H]3C)C[C@@H]2C)CC[C@H]([C@]2(C)CC[C@]3(C[C@H](O)[C@@H](C)[C@@H]([C@@H](C)[C@@H](OC)[C@H](C)C(=O)O)O3)O2)O1` [monensin], the “TFEB activation, FNIP1-LIR dependence (in words)” value in assay [2] (FNIP1-WT or FNIP1-LIR in FNIP1/2_DKO HeLa, monensin 1uM, 4 hr) was “regulated TFEB activation in an FNIP1-LIR domain–dependent manner”. In assay [6], the “FLCN-FNIP membrane recruitment (in words)” value was “could induce FLCN-FNIP1 complex sequestration independently of TRPML1”.
